Screening data from PubChem BioAssay.
sdo1 growth – restores growth of sdo1-depleted yeast; S. cerevisiae sdo1-depleted JHY4D growth rescue, OD600 30 h; stronger effect = higher value; pdr5 snq2 efflux-pump mutant strain; z-score at 10 µM; hit rate 0.21% among 140,000; AID 817;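 active means z-score above 3 at both the 24 hr and the 30 hr optical density reads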;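 further: z-score against mean and SD of all compound wells on the same plate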
Yeast lifespan up – extends the lifespan of yeast; hit rate 0.68% among 130,000; AID 775; inhibition of the nicotinamide effect, % at 10 µM; S. cerevisiae growth with nicotinamide, OD615; deaD strain in restrictive glucose medium;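 active means inhibition above a set limit, placed 3 SD over the median of all compounds, cut at about 26% in these data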;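 further: 0% = nicotinamide-treated wells and 100% = cells grown without nicotinamide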
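Measured by: optical density (absorbance) at 615 nm; System: modified budding yeast, DeaD strain; Medium: restrictive CSMM-D dextrose medium; Timing: 4 h preincubation then 48 h treatment at 30 °C.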
BB579 growth dn – reduces growth of yeast BB579 in restrictive medium. hit rate 0.51% among 140,000. AID 804. inhibition, % at 10 µM. S. cerevisiae BB579 growth, OD615, 48 h;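 active means inhibition above a set limit, 3 SD over the mean compound inhibition, cut at about 44% in these data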
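Assay system: S. cerevisiae DeaD strain BB579 yeast. Medium: CSMM-D restrictive synthetic medium containing dextrose (glucose). Times: 4 h cell preincubation, 48 h compound exposure, 30 °C humidified. Signal: OD615 turbidity measurement. Benchmarks: positive control amphotericin B 10 µg/mL.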
RAM network inh – inhibitors of the yeast RAM network | S. cerevisiae dse1pr::URA3 reporter, 5-FOA growth OD615, 2 d; analog-sensitive cbk1-as2 kinase mutant strain | inhibition, % at 50 µM | hit rate 1.8% among 190,000;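 active means inhibition above a set limit, 3 SD over mean compound inhibition, cut at about 8.4% in these data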;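 further: 0% = DMSO-only wells with no growth and 100% = 10 µM 1-NA-PP1 full growth; inhibition rescues growth on 5-FOA so higher OD means more RAM inhibition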
RAM efflux-def – RAM network inhibitors in efflux-deficient yeast; S. cerevisiae efflux-deficient reporter strain, 5-FOA growth OD615, 2 days; shares compounds with RAM network inh; 1,200 tested, under 10 active; max inhibition, %; call rule not given here;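 further: plate controls were vehicle for no effect and reference inhibitor for full effect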
* marks the source's active call; other numbers are inactive results; · = no result shown. A selection: hits, their analogues and other compounds. The true share with any hit is near 2.7%.

SMILES | sdo1 growth | Yeast lifespan up | BB579 growth dn | RAM network inh | RAM efflux-def
COC(=O)c1sc2ccccc2c1-n1cccc1C(=O)C(=O)Nc1ccc(Cl)cc1 | -0.33 | -7 | -35 | 2 | ·
Cc1ccc(C(=O)C(C)Sc2nnc(N)s2)cc1 (stereo not drawn) | · | · | · | 2 | ·
CCOc1ccccc1NC(=O)C(OC(=O)c1ccc(CC)cc1)c1ccccc1 (stereo not drawn) | -0.04 | 9 | -55 | 15* | 4
COc1ccc2c(=O)c3c(=O)n(Cc4ccco4)c(C(C)C)nc3oc2c1 | -0.09 | · | -22 | 2 | ·
Cc1ccc(NC2=Nc3ccccc3N3C2=Nc2c(c(C)nn2-c2ccccc2)C3c2ccc(O)c(O)c2)cc1 (stereo not drawn) | -1.1 | -12 | -34 | 11* | 10
O=C(c1cnc(-c2ccccc2)s1)c1ccc(Cl)cc1Cl | -1.1 | -13 | -60 | 13* | 2
O=S(=O)(c1ccccc1)N1CCC(O)(CSc2ccc(F)cc2)CC1 | · | · | · | 2 | ·
CCOC(=O)c1ccc(NC(=O)CSC(=S)N2CCOCC2)cc1 | · | · | · | 2 | ·
CC(C)c1ccc(CNC(=O)CSCC(=O)Nc2ccc3ccccc3c2)cc1 | -1.3 | -3 | -30 | 13* | 1
N#Cc1ccc(COn2nnc3ccccc32)cc1 | · | · | · | 1 | ·
Cc1cccc(NC2=Nc3ccccc3N3C2=Nc2c(c(C)nn2-c2ccccc2)C3c2ccc(O)c(O)c2)c1 (stereo not drawn) | 1.4 | -8 | 7 | 12* | 9
Brc1ccc(CSc2nnc(Cc3c[nH]c4ccccc34)o2)cc1 | -1.1 | -8 | -30 | 13* | 2
CCCCCOP(=O)(OCCCCC)C1(NS(=O)(=O)c2ccccc2)C=CC(=O)c2ccccc21 (stereo not drawn) | -0.58 | 1 | -1 | 12* | 1
C=CCn1c(C)cc(C(=O)COC(=O)/C=C/c2cccc(OC)c2)c1C | · | · | · | 20* | 5
CCOC(=O)c1c(C)[nH]c(C)c1C(=O)COC(=O)/C=C/c1ccc(Cl)cc1 | -1 | -3 | -27 | 12* | 1
CN(C)S(=O)(=O)c1cccc(C(=O)Nc2ccccc2)c1 | · | · | · | 2 | ·
C/C(=N/NC(=O)C(O)(c1ccccc1)c1ccccc1)c1ccc([N+](=O)[O-])o1 | · | · | · | -2 | ·
CCCCN(CCCC)C1=Nc2ccccc2N/C1=C(/C#N)C(=O)OCC | -0.35 | 1 | -34 | 16* | 6
COc1ccc(-c2nc(C#N)c(NCCCN(C)C)o2)cc1OC | 0.27 | -18 | -34 | 0 | ·
O=C(CN1C(=O)c2ccccc2C1=O)NCC1CCCO1 (stereo not drawn) | 0.2 | -4 | -35 | 1 | ·
COc1ccc(CN2CCNC(=O)C2CC(=O)NC2Cc3ccccc3C2)c(OC)c1 (stereo not drawn) | · | · | · | 0 | ·
COc1ccc(-c2cc(C(F)(F)F)nc(SCCC(=O)N3CCN4CCCC4C3)n2)cc1 (stereo not drawn) | -0.94 | -26 | -26 | 1 | ·
COCCCNC(=S)NCCCNc1nc2cc(C)cc(C)c2cc1C#N | · | · | · | 2 | ·
Cc1ccc(/C=C/C(=O)OCC(=O)Nc2ccccc2Sc2ccccc2)cc1 | -0.37 | 10 | -28 | 19* | 6
CCC1(C)Cc2ccccc2-c2nc3n(c(=O)c21)CCCCC3 (stereo not drawn) | -0.82 | -7 | -57 | 0 | ·
SMILES | sdo1 growth | Yeast lifespan up | BB579 growth dn | RAM network inh | RAM efflux-def
Cc1ccc(Cl)cc1N1CCN(C(=S)NCCc2ccccc2)CC1 | · | · | · | 13* | 3
COc1ccc(C(=O)NC(=S)NNC(=O)CNC(=O)C2CCCCC2)cc1 | · | · | · | 3 | ·
Cc1ccc(C(=O)CC(=O)c2ccc(C(C)(C)C)cc2)cc1 | · | · | · | 20* | 8
CCOC(=O)c1cnn(-c2nc(-c3ccc(C)cc3)cs2)c1C(F)(F)F | 1.2 | -8 | -7 | 12* | 3
O=C(N/N=C/c1cccc(O)c1)c1ccc(COc2ccc3c(c2)CCC3)o1 | -1.3 | 1 | -52 | 5 | ·
O=C(NCc1ccccc1)c1ccccc1CO | 2.2 | -1 | -27 | -1 | ·
C#CCNC(=O)C1=C[C@H](C(C)(C)C)C[C@H](OCc2ccc(CO)cc2)O1 | · | · | · | 2 | ·
Clc1ccc(CSc2nnc(/C=C/c3ccccc3)o2)cc1 | -0.31 | 0 | -30 | 13* | 2
CC(C)Oc1cccc(C(=O)NC(=S)Nc2cccc(C(F)(F)F)c2)c1 | -2.6 | -4 | -32 | 12* | 2
CCC(CC)=NNc1ccc([N+](=O)[O-])cc1[N+](=O)[O-] | · | · | · | 0 | ·
COc1cccc(/C=C/C(=O)OCC(=O)Nc2ccccc2Sc2ccccc2)c1 | 0.76 | 1 | -17 | 24* | 6
CSc1ccc(Cl)c(C(=O)NCCOc2cc(C)ccc2C(C)C)c1 | -0.97 | -6 | -10 | 13* | 2
Cn1c(=O)cc(OCCCC(=O)NCc2ccc(F)cc2Cl)c2ccccc21 | · | · | · | 16* | 1
O=C(Nc1ccc(C(=O)O)cc1)/C(=C\c1ccc([N+](=O)[O-])cc1)NC(=O)c1ccc(Br)cc1 | · | · | · | 8 | ·
Oc1ccc2oc3c(c2c1/C=N/n1cnnc1)CCCC3 | -0.86 | -3 | -43 | 0 | ·
CCN(CC)c1ccc(C(=O)OCC(=O)Nc2ccccc2-c2ccccc2)cc1 | 0.19 | 7 | -50 | 22* | 5
CC(=O)N(CCC(c1ccccc1)c1ccco1)Cc1cccs1 (stereo not drawn) | -1.2 | -8 | -51 | 28* | 2
CC1CCc2c(sc3ncn(CC(=O)N4CCCCC4)c(=O)c23)C1 (stereo not drawn) | · | · | · | 1 | ·
N#Cc1c(C(F)(F)F)cc(C2CC2)nc1N1CCCC1 | 0.71 | -4 | -18 | 14* | 2
O=S(=O)(Nc1ccc(N=Nc2ccc(O)c3ccccc23)cc1)c1ccccc1 | -0.82 | 2 | -42 | 13* | 3
CCCc1nnc(SCC(=O)N2CCCCC2)n1CC1CCCO1 (stereo not drawn) | 0.19 | -4 | -20 | 2 | ·
O=C1CCC(/C=C/c2ccccc2)=NN1Cc1ccccc1 | · | · | · | 0 | ·
CCOC(=O)c1c(C)[nH]c(N=Nc2cccc(C)c2)c1C | -2.1 | -12 | -56 | 12* | 3
O=C(COC(=O)CCCNC(=O)c1ccc(Cl)cc1)Nc1cc(Cl)c(Cl)cc1Cl | -1.7 | 4 | -29 | 42* | 2
COc1ccc(OC)c(-c2c(C#N)c(N)nc3c2c(=O)nc2sccn23)c1 | · | · | · | 0 | ·
CC(C)Oc1cccc(C(=O)NC(=S)Nc2ccc(Cl)c(C(=O)O)c2)c1 | 0.41 | -16 | -16 | 8 | ·
CSC1=NCCN1C(=O)C12CC3CC(CC(C3)C1)C2 | · | · | · | 0 | ·
CN(C(=O)COC(=O)c1sc2ccccc2c1Cl)C1CCCCC1 | -0.64 | 6 | -10 | 14* | 3
COCCN1C(=S)NC(c2cccc(C(F)(F)F)c2)C(C(=O)N2CCOCC2)=C1C (stereo not drawn) | · | · | · | 0 | ·
CC(C)(C)C1=CC(=Nc2ccccc2N)C=C(C(C)(C)C)C1=O | 1.2 | 4 | -30 | 0 | ·
